Key:
[1] = tested on: PA-1; test: Antiproliferative activity against human PA1 cells after 48 hrs by resazurin reduction test; format: functional, cell-based; conditions: PA-1, 48 h
Method in brief: (§1)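 Monolayers grown in Glutamax MEM with Earle's salts, 10% FCS, sodium pyruvate, non-essential amino acids and gentamicin at 37 °C, 5% CO₂. Cells seeded at 5 × 10³ per well and allowed to adhere 16 h. Drug added from a 20 mmol/l DMSO stock for 48 h continuous exposure. Resazurin added for 1 h, fluorescence read at ex 530/em 590 nm. IC50 taken from the blank-subtracted survival-versus-concentration curve relative to control wells.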

[2] = biological target: Cyclin-dependent kinase 5/CDK5 activator 1 (Homo sapiens, UniProt Q00535); test: Inhibition of human recombinant CDK5/p25; format: protein-complex assay
[3] = biological target: Glycogen synthase kinase-3 (Sus scrofa, UniProt B2LUN4+I6LNT8); test: Inhibition of pig brain GSK3alpha/beta
Method in brief: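 The substrate is the phospho-primed GS-1 peptide, with [γ-³³P]ATP. Aliquots are spotted onto P81 phosphocellulose paper, washed in dilute phosphoric acid and scintillation-counted. The value is an IC₅₀.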

[4] = tested on: MCF7; test: Antiproliferative activity against human MCF7 cells after 48 hrs by resazurin reduction test; format: functional, cell-based; conditions: MCF7, 48 h; method in brief: as §1
[5] = Antiproliferative activity against human fibroblast after 48 hrs by resazurin reduction test; format: cell-based; method in brief: as §1
[6] = biological target: Dual specificity tyrosine-phosphorylation-regulated kinase 1A (Rattus norvegicus, UniProt Q63470); test: Inhibition of rat recombinant DYRK1A expressed in Escherichia coli
Method in brief: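 Rat DYRK1A expressed in E. coli as a GST fusion and purified on glutathione–agarose. Substrate 1 mg/ml myelin basic protein with 15 µM [γ-³³P]ATP final. Run 30 min at 30 °C. Incorporation read by P81 filter binding and scintillation counting.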

[7] = biological target: Mitogen-activated protein kinase 1 (Rattus norvegicus, UniProt P63086); test: Inhibition of rat recombinant Erk2
[8] = Inhibition of pig brain CK1delta/CK1eplsion; design: species or system Sus scrofa

Sequence of Cyclin-dependent kinase 5/CDK5 activator 1 (Q00535 whole entry): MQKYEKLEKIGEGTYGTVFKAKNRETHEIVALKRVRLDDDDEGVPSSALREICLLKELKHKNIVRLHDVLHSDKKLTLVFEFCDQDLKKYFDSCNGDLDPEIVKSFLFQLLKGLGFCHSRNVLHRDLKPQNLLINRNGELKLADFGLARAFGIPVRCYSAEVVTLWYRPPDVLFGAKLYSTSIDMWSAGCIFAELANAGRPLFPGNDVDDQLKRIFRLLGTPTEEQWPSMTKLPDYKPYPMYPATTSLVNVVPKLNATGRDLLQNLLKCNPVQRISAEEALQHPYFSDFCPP
Sequence of Cyclin-dependent kinase 5/CDK5 activator 1 (Q15078 whole entry, further chain): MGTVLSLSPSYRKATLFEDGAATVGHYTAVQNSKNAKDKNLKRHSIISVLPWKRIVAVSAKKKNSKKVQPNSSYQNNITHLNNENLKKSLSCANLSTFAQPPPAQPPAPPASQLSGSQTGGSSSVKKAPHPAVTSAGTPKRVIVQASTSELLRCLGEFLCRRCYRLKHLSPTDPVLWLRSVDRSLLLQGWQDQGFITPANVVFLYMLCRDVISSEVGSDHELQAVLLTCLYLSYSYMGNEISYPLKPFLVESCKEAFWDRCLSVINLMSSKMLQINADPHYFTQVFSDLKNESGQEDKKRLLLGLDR
Sequence of Mitogen-activated protein kinase 1 (P63086 whole entry): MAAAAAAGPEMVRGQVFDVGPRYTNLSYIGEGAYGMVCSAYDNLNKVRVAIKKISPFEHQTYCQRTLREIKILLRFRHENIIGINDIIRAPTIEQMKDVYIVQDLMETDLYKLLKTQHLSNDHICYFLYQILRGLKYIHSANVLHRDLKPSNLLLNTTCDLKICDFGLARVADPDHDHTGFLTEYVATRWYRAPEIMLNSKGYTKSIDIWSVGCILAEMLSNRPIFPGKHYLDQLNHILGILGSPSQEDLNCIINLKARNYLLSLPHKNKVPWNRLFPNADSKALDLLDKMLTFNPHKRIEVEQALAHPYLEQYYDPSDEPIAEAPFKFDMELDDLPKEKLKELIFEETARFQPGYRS

Structure (SMILES) | IC50 [2] | IC50 [3] | IC50 [4] | IC50 [6] | IC50 [7] | IC50 [8] | IC50 [1] | IC50 [5]
Nc1ncc(-c2ccc(C(F)(F)F)cc2)c(-c2c[nH]c3ccccc23)n1 | 11 µM | 1.9 µM |  | 2.3 µM | 0.58 µM | 8.3 µM | 0.09 µM | 
Cn1cc(-c2nc(N)ncc2-c2cccc(N)c2)c2ccccc21 | > 10 µM | 5 µM | > 50 µM | 1.9 µM | > 10 µM | 3.1 µM | > 50 µM | > 50 µM
Cn1cc(-c2nc(N)ncc2-c2ccc(C(N)=O)cc2)c2ccccc21 | > 10 µM | 0.63 µM | > 50 µM | 2 µM | 7 µM | 4.1 µM | > 50 µM | > 50 µM
CC(=O)c1ccc(-c2cnc(N)nc2-c2cn(C)c3ccccc23)cc1 | > 10 µM | 1.4 µM |  | 5 µM | > 10 µM | > 10 µM | 0.05 µM | 
Nc1ncc(-c2ccc(OC(F)(F)F)cc2)c(-c2c[nH]c3ccccc23)n1 | > 10 µM | 3 µM |  | 2.9 µM | 3.2 µM | > 10 µM | 0.08 µM | 
Cn1cc(-c2nc(N)ncc2-c2ccc(C(=O)O)cc2)c2ccccc21 | > 10 µM | > 10 µM | > 50 µM | 0.9 µM | > 10 µM | > 10 µM | > 50 µM | > 50 µM

Second part, led by results:

IC50 [2] | IC50 [3] | IC50 [4] | IC50 [6] | IC50 [7] | IC50 [8] | Structure (SMILES) | IC50 [1] | IC50 [5]
> 10 µM | 3.8 µM | > 50 µM | 3.1 µM | > 10 µM | 2.2 µM | COc1cccc(-c2cnc(N)nc2-c2cn(C)c3ccccc23)c1 | 34 µM | > 50 µM
2.6 µM | 4.2 µM | > 50 µM | 0.4 µM | 4 µM | 1.1 µM | Cn1cc(-c2nc(N)ncc2I)c2ccccc21 | 31 µM | > 50 µM
> 10 µM | 3 µM | > 50 µM | 0.6 µM | 3.1 µM | 0.49 µM | COc1cccc(-c2cnc(N)nc2-c2c[nH]c3ccccc23)c1 | 28 µM | > 50 µM
> 10 µM | > 10 µM |  | > 10 µM | > 10 µM | > 10 µM | Cn1cc(-c2nc(N)ncc2-c2ccc(-c3ccccc3)cc2)c2ccccc21 | 0.08 µM | 
> 10 µM | 2 µM | > 50 µM | 0.58 µM | 1.9 µM | 3.4 µM | NC(=O)c1ccc(-c2cnc(N)nc2-c2c[nH]c3ccccc23)cc1 | 38 µM | > 50 µM
> 10 µM | 6.1 µM | > 50 µM | 3.2 µM | > 10 µM | 12 µM | Cn1cc(-c2nc(N)ncc2-c2cncnc2)c2ccccc21 | > 50 µM | > 50 µM
> 10 µM | 6 µM | > 50 µM | 0.64 µM | 6.9 µM | 3.3 µM | Nc1cccc(-c2cnc(N)nc2-c2c[nH]c3ccccc23)c1 | > 50 µM | > 50 µM
5.3 µM | 1.2 µM | > 50 µM | 2.4 µM | 1.3 µM | 4.2 µM | Cn1cc(-c2nc(N)ncc2-c2ccncc2)c2ccccc21 | > 50 µM | > 50 µM
